Molecules are shown by their SMILES.

Series [1] can be described thus: Lipophilicity (Rm). In kind it is physicochemical.
The test system of the next series is HCT-8. Put plainly: Ability to inhibit the growth of human colon tumor HCT-8 cells in vitro. It counts as functional, cell-based. A digest of the protocol: (§1)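 Cultured leukemia L1210 or human colon tumor HCT-8 cells were exposed to drug for 40 h.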
Another series deals with L1210. Briefly: Ability to inhibit the growth of leukemia L1210 cells in vitro. It counts as functional, cell-based. The following applies: Mus musculus. The procedure, abridged:
as §1

Series [2] deals with Lewis lung carcinoma cell line. Put plainly: Percent increase in life span, of the drug-treated tumor-bearing animals vs nontreated tumor-bearing controls with LL (Lewis lung carcinoma model) cells. In kind it is functional, Mus musculus. A digest of the protocol:
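Groups of 6. Optimal dose is in mg/kg per day. ILSmax is the % lifespan increase over untreated tumor-bearing controls at the optimal dose; above 40% counted significant. Cures are 60-day survivors.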

The test system of series [3] is Lewis lung carcinoma cell line. Briefly: Optimal dose to inhibit the LL (Lewis lung carcinoma model) cells in vivo after intraperitoneal administration. It counts as functional, Mus musculus. Set-up: unit: mg/kg/day. The procedure, abridged:
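Mice were inoculated iv with 10^6 Lewis lung carcinoma cells. OD is the optimal dose in mg/kg per day. Lifespan increase above 40% is significant, and long-term survival was scored at 60 days.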

Series [4] relates to P388/ADR. Put plainly: Percent increase in life span, of the drug-treated tumor-bearing animals vs nontreated tumor-bearing controls with P388/ADR cells. In kind it is functional, Mus musculus. The procedure, abridged:
(§2)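 Groups of 6. Optimal dose is in mg/kg per day. ILSmax is the % lifespan increase over untreated tumor-bearing controls at the optimal dose; above 20% counted significant. Cures are 50-day survivors.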

The test system of series [5] is P388/ADR. Briefly: Optimal dose required to inhibit the P388/ADR cells in vivo after intraperitoneal administration. In kind it is functional, Mus musculus. Set-up: unit: mg/kg/day.
The subject of series [6] is P388. Briefly: Optimal dose required to inhibit the P388 intraperitoneal administration. Set-up: unit: mg/kg/day. It counts as functional, Mus musculus.
Series [7] has as its system P388. Put plainly: Percent increase in life span of the drug-treated tumor-bearing animals vs nontreated tumor-bearing controls with P388 leukemia cells. It counts as functional, Mus musculus. A digest of the protocol:
as §2

For a further series, the system named is poly[d(A-T)]. Briefly: Binding constant for poly[d(A-T)] by ethidium bromide displacement.

`CNc1cc(NC(=O)OC)ccc1Nc1c2ccc(Cl)cc2nc2c(OC)cccc12` displayed a Rm in series [1] of 0.54. Moreover, the 50% inhibitory concentration (IC50) – broadly, the concentration needed to halve the response being measured – in the series with HCT-8 was determined as 1.1 µM; in the series on L1210, 0.66 µM. The values for the ILS max (in series [2]; in the series with P388/ADR [4]; in the series on P388 [7]) were 133, 73 and 177, respectively. The OD in series [3] came to 65; in the series with P388/ADR [5], 100; in the series on P388 [6] it was 100. Further, in the series on poly[d(A-T)], the Log K was 6.93.
In series [1], `CNc1cc(NC(=O)OC)ccc1Nc1c2ccccc2nc2cc(OC)ccc12` showed a Rm of 0.45. Besides, the IC50 in the series on HCT-8 is 0.33 µM; in the series with L1210, 0.17 µM. The ILS max is 85 in series [2], 89 with P388/ADR [4] and 108 in the series on P388 [7]. Moreover, the OD in [3] was 45; in the series on P388/ADR [5] it was 65; with P388 [6] it was 45. In addition, the Log K in the series with poly[d(A-T)] came to 6.74.
For `CNc1cc(NC(=O)OC)ccc1Nc1c2ccc(C)cc2nc2c(C)cccc12`, in [1], the Rm came to 0.51. Moreover, the IC50 with HCT-8 worked out at 0.08 µM; in the series on L1210, 0.044 µM. The values for the ILS max (in series [2]; in the series on P388/ADR [4]; in the series on P388 [7]) were 171, 33 and 181, respectively. For the same molecule, the OD in [3] is listed as 20; with P388/ADR [5] it was 13.3; in the series with P388 [6], 20. This molecule displayed a Log K in the series with poly[d(A-T)] of 6.95.
For `CNc1cc(NC(=O)OC)ccc1Nc1c2ccccc2nc2cc(Br)ccc12`, the Rm in [1] was 0.7. Also, the values for the IC50 with HCT-8 and in the series with L1210 were 0.8 µM and 0.341 µM, respectively. Moreover, the ILS max in series [2] is 86; with P388/ADR [4], 29; in the series on P388 [7] it was 101. Also, the OD (in [3]; in the series with P388/ADR [5]; with P388 [6]) was 45 in each case. In the series with poly[d(A-T)], this molecule displayed a Log K of 6.87.
With `CNc1cc(NC(=O)OC)ccc1Nc1c2ccc(Br)cc2nc2c(C)cccc12`, the Rm in series [1] worked out at 0.69. Besides, the IC50 came out at 0.23 µM in the series on HCT-8 and 0.18 µM in the series on L1210. For the same molecule, the values for the ILS max (in series [2]; with P388/ADR [4]; in the series with P388 [7]) were 82, 42 and 286, respectively. Moreover, the OD came out at 30 in [3], 45 in the series on P388/ADR [5] and 45 in the series with P388 [6]. Further, the Log K with poly[d(A-T)] amounted to 7.52.
Regarding `CNc1cc(NC(=O)OC)ccc1Nc1c2ccccc2nc2cc(Cl)ccc12`, the Rm in series [1] amounted to 0.73. In addition, the half-maximal inhibitory concentration (IC50) in the series on HCT-8 came to 0.55 µM; in the series with L1210, 0.174 µM. Also, the ILS max in series [2] is recorded as 92; in the series with P388/ADR [4], 35; in the series with P388 [7], 104. Besides, the OD in series [3] is on record as 45; in the series with P388/ADR [5], 65; in the series on P388 [6], 65. This molecule also displayed a Log K with poly[d(A-T)] of 6.13.
`CNC(=O)c1cccc2c(Nc3ccc(NC(=O)OC)cc3NC)c3cccc(C)c3nc12`: in [1], the Rm is 0.5. For the same molecule, the half-inhibitory concentration (IC50) in the series with HCT-8 was 1.85 µM; with L1210 it was 1.2 µM. Moreover, the ILS max in [2] is 84; in the series on P388/ADR [4] it was 35; in the series on P388 [7], 99. In addition, the OD is given as 30 in series [3], 30 in the series with P388/ADR [5] and 20 in the series on P388 [6]. The molecule further yielded a Log K with poly[d(A-T)] of 7.12.
In [1], `CNc1cc(NC(=O)OC)ccc1Nc1c2ccccc2nc2c(C)cccc12` displayed a Rm of 0.56. Further, the values for the IC50 in the series with HCT-8 and in the series with L1210 were 0.19 µM and 0.101 µM, respectively. Also, the figures for the ILS max (in [2]; in the series on P388/ADR [4]; in the series on P388 [7]) were 122, 43 and 114, respectively. The OD is 20 in series [3], 20 in the series on P388/ADR [5] and 13.3 with P388 [6]. In the series with poly[d(A-T)], this molecule yielded a Log K of 6.74.
For the molecule `CN(C)c1cc(NS(C)(=O)=O)ccc1Nc1c2ccccc2nc2ccccc12`, the Rm in series [1] is reported as 0.41. In the series on P388/ADR [4], this molecule returned an ILS max of 41. In addition, the OD worked out at 100 in the series with P388/ADR [5] and 166 in the series on P388 [6].
In series [1], `CNC(=O)c1cccc2c(Nc3ccc(NC(=O)OC)cc3NC)c3ccccc3nc12` came in with a Rm of 0.43. The IC50 in the series with HCT-8 was found to be 2.75 µM; in the series with L1210, 0.84 µM. The ILS max in [2] is listed as 58; in the series on P388 [7], 60. Also, the OD (in series [3]; with P388/ADR [5]; in the series on P388 [6]) was 65 throughout. The Log K in the series with poly[d(A-T)] stood at 6.48.
Take `CNc1cc(NC(=O)OC)ccc1Nc1c2ccc(C)cc2nc2c(OC)cccc12`: the Rm in series [1] came to 0.61. The molecule also showed a concentration for half-maximal inhibition (IC50) in the series with L1210 of 0.011 µM. Further, the values for the ILS max (in series [2]; in the series with P388/ADR [4]; in the series on P388 [7]) were 107, 57 and 128, respectively. In addition, the OD in [3] was found to be 65; in the series on P388/ADR [5], 45; in the series with P388 [6] it was 45. Besides, the Log K with poly[d(A-T)] worked out at 7.34.
In the case of `CNc1cc(NC(=O)OC)ccc1Nc1c2ccccc2nc2c(C(N)=O)cccc12`, the Rm in series [1] worked out at 0.06. The values for the concentration for half-maximal inhibition (IC50) in the series with HCT-8 and with L1210 were 3.6 µM and 1.6 µM, respectively. In addition, the OD in [3] is given as 65; with P388/ADR [5], 100; in the series with P388 [6], 100. For the same molecule, the ILS max with P388 [7] is 32. The Log K in the series on poly[d(A-T)] was 6.
Take `CNc1cc(NC(=O)OC)ccc1Nc1c2ccc(F)cc2nc2c(C)cccc12`: the Rm in series [1] is recorded as 0.52. Besides, the results for the half-maximal inhibitory concentration (IC50) in the series with HCT-8 and in the series on L1210 were 0.61 µM and 0.52 µM, respectively. For the same molecule, the figures for the ILS max (in [2]; in the series with P388/ADR [4]; in the series with P388 [7]) were 126, 47 and 43, respectively. Also, the OD turned out to be 45 in series [3], 65 with P388/ADR [5] and 65 with P388 [6]. Further, the Log K in the series on poly[d(A-T)] amounted to 7.37.
The molecule `CNc1cc(NC(=O)OC)ccc1Nc1c2ccccc2nc2c(F)cccc12` gave a Rm in [1] of 0.37. For the same molecule, the IC50 was 2.8 µM in the series on HCT-8 and 1.4 µM with L1210. In addition, the ILS max is 77 in series [2], 43 in the series with P388/ADR [4] and 103 in the series on P388 [7]. Further, the OD was found to be 65 in [3], 100 with P388/ADR [5] and 65 with P388 [6]. This molecule also gave a Log K with poly[d(A-T)] of 5.82.
For the molecule `CNc1cc(NC(=O)OC)ccc1Nc1c2ccc(Br)cc2nc2c(OC)cccc12`, in series [1], the Rm is on record as 0.55. The molecule further had an IC50 with L1210 of 0.36 µM. Moreover, the ILS max in [2] is 31; with P388/ADR [4], 20; with P388 [7], 98. Besides, the values for the OD (in series [3]; in the series with P388/ADR [5]; with P388 [6]) were 100, 65 and 65, respectively. The Log K in the series with poly[d(A-T)] came out at 6.43.
The molecule `CNC(=O)c1cccc2c(Nc3ccc(NC(=O)OC)cc3NC)c3cccc(OC)c3nc12` had a Rm in [1] of 0.45. Moreover, in the series on L1210, the IC50 stood at 1.75 µM. The ILS max in [2] was found to be 47; in the series on P388/ADR [4] it was 31; with P388 [7], 92. Moreover, the OD is reported as 65 in series [3], 45 in the series with P388/ADR [5] and 65 in the series on P388 [6]. In addition, in the series on poly[d(A-T)], the Log K is 6.95.
